# ChEMBL document CHEMBL1828575, “Design, synthesis and antiproliferative activities of biarylolefins based on polyhydroxylated and carbohydrate scaffolds” (Eur J Med Chem, 2011)
# Experiments:
# Assay type in all cases: functional
# [1] = Antitumor activity against human Hs 578T cells after 48 hrs by SRB assay
# Summary of the method: (§1)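 NCI60 panel in RPMI 1640 with 5% FBS and 2 mM L-glutamine. Cells were plated at 5000–40,000/well by doubling time, held 24 h, then time-zero plates were TCA-fixed. Five concentrations (10-fold or half-log dilutions of DMSO stocks) were applied for 48 h at 37 °C, 5% CO2. Cells were fixed with cold TCA (10% final adherent, 16% suspension) and stained with 0.4% SRB. Bound dye was dissolved in 10 mM Tris and read at 515 nm. GI50, TGI and LC50 were calculated per line.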
# [2] = test system: NCI-H322M; test: Antitumor activity against human NCI-H322M cells after 48 hrs by SRB assay; summary of the method: as §1
# [3] = test system: RXF 393; test: Antitumor activity against human RXF393 cells after 48 hrs by SRB assay; details: RXF 393, 48 h; summary of the method: as §1
# [4] = test system: EKVX; test: Antitumor activity against human EKVX cells after 48 hrs by SRB assay; summary of the method: as §1
# [5] = test system: SNB-19; test: Antitumor activity against human SNB19 cells after 48 hrs by SRB assay; details: SNB-19, 48 h
# Summary of the method: (§2)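 NCI60 panel cells grown in RPMI 1640 with 5% FBS and 2 mM L-glutamine, plated at 5000–40,000 cells/well and preincubated 24 h at 37 °C, 5% CO₂. Compound was added from DMSO at five concentrations, 10-fold or 1/2 log dilutions, then incubated 48 h.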
# [6] = test system: TK-10; test: Cytotoxicity against human TK10 cells assessed as cellular growth at 10 uM after 48 hrs by SRB assay
# Summary of the method: (§3)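 NCI-60 panel lines grown in RPMI 1640 with 5% FBS and 2 mM L-glutamine. Plated at 5000–40,000 cells/well and preincubated 24 h at 37 °C, 5% CO₂, with time-zero plates fixed in TCA. Compounds, dissolved in DMSO and diluted in medium, were applied for 48 h. Cells were TCA-fixed (10% final for adherent, 16% for suspension) and stained with 0.4% SRB in 1% acetic acid. Dye was solubilised in 10 mM Tris base and read at 515 nm; growth was expressed as a percentage of untreated control.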
# [7] = test system: SF-539; test: Antitumor activity against human SF539 cells after 48 hrs by SRB assay; details: SF-539, 48 h; summary of the method: as §2
# [8] = test system: 786-0; test: Antitumor activity against human 786-0 cells after 48 hrs by SRB assay; details: 786-0, 48 h; summary of the method: as §1
# [9] = test system: SF-539; test: Cytotoxicity against human SF539 cells assessed as cellular growth at 10 uM after 48 hrs by SRB assay; summary of the method: as §3
# [10] = test system: MDA-MB-231; test: Antitumor activity against human MDA-MB-231 cells after 48 hrs by SRB assay; details: MDA-MB-231, 48 h; summary of the method: as §1
# [11] = test system: MCF7; test: Antitumor activity against human MCF7 cells after 48 hrs by SRB assay; details: MCF7, 48 h; summary of the method: as §1
# [12] = test system: CAKI-1; test: Antitumor activity against human Caki1 cells after 48 hrs by SRB assay; details: CAKI-1, 48 h; summary of the method: as §1
# [13] = test system: SNB-75; test: Cytotoxicity against human SNB75 cells assessed as cellular growth at 10 uM after 48 hrs by SRB assay; summary of the method: as §3
# [14] = test system: TK-10; test: Antitumor activity against human TK10 cells after 48 hrs by SRB assay; details: TK-10, 48 h; summary of the method: as §2
# [15] = test system: U-251; test: Cytotoxicity against human U251 cells assessed as cellular growth at 10 uM after 48 hrs by SRB assay; summary of the method: as §3
# [16] = test system: 786-0; test: Cytotoxicity against human 786-0 cells assessed as cellular growth at 10 uM after 48 hrs by SRB assay
# Summary of the method: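 NCI60 single-dose screen of cells in RPMI 1640 with 5% FBS and 2 mM L-glutamine, preincubated 24 h at 37 °C, 5% CO₂. Cells were then exposed 48 h to compound added from DMSO stock. TCA-fixed, stained with 0.4% SRB in 1% acetic acid, dye solubilised in 10 mM Tris base and read at 515 nm. Growth is given as percent of untreated control.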
# [17] = test system: NCI-H322M; test: Cytotoxicity against human NCI-H322M cells assessed as cellular growth at 10 uM after 48 hrs by SRB assay; summary of the method: as §3
# [18] = test system: SN12C; test: Antitumor activity against human SN12C cells after 48 hrs by SRB assay; summary of the method: as §2
# [19] = test system: MDA-MB-231; test: Cytotoxicity against human MDA-MB-231 cells assessed as cellular growth at 10 uM after 48 hrs by SRB assay; summary of the method: as §3
# [20] = test system: SF-295; test: Antitumor activity against human SF295 cells after 48 hrs by SRB assay; details: SF-295, 48 h; summary of the method: as §1
# [21] = test system: OVCAR-3; test: Cytotoxicity against human OVCAR3 cells assessed as cellular growth at 10 uM after 48 hrs by SRB assay; summary of the method: as §3
# [22] = test system: Malme-3M; test: Antitumor activity against human MALME-3M cells after 48 hrs by SRB assay; summary of the method: as §1
# [23] = test system: OVCAR-5; test: Cytotoxicity against human OVCAR5 cells assessed as cellular growth at 10 uM after 48 hrs by SRB assay; summary of the method: as §3
# [24] = test system: SNB-19; test: Cytotoxicity against human SNB19 cells assessed as cellular growth at 10 uM after 48 hrs by SRB assay; summary of the method: as §3
# [25] = read-out: LC50 (the source's name)
# [26] = read-out: pLC50 (the source's name) (converted)
smiles,measurement,setting,value
COc1cc(/C(=C2\O[C@@H]([C@H]3COC(C)(C)O3)[C@H]3OC(C)(C)O[C@@H]23)c2ccc3ccccc3c2)cc(OC)c1OC,GI50,[1],4.44 µM
same,TGI,[1],53.4 µM
same,CC50,[1]; [25],> 100 µM
same,GI50,[2]; read-out: GI50,6.74 µM
same,CC50,[2]; [25],> 100 µM
same,TGI,[2]; read-out: TGI,> 100 µM
same,GI50,[2]; read-out: pGI50 (converted),5.75 µM
same,CC50,[2]; [26],> 100 µM
same,TGI,[2]; read-out: pTGI,> 100 µM
same,GI50,[3],2540 nM
same,TGI,[3],5.99 µM
same,CC50,[3]; [25],32.6 µM
same,GI50,[4]; read-out: GI50,5.59 µM
same,CC50,[4]; [25],> 100 µM
same,TGI,[4]; read-out: TGI,> 100 µM
same,GI50,[4]; read-out: pGI50 (converted),5.62 µM
same,CC50,[4]; [26],> 100 µM
same,TGI,[4]; read-out: pTGI,> 100 µM
same,GI50,[5],2490 nM
same,TGI,[5],6.08 µM
same,CC50,[5]; [25],> 100 µM
same,Activity,[6],22.74%
same,GI50,[7],14.3 µM
same,TGI,[7],79 µM
same,CC50,[7]; [25],> 100 µM
same,GI50,[8],2300 nM
same,LC50,[8],8.6 µM
same,TGI,[8],4.47 µM
same,Activity,[9],26.42%
same,GI50,[10],6.28 µM
same,TGI,[10],69.7 µM
same,CC50,[10]; [25],> 100 µM
same,GI50,[11]; read-out: GI50,3.69 µM
same,CC50,[11]; [25],> 100 µM
same,TGI,[11]; read-out: TGI,14.4 µM
same,GI50,[11]; read-out: pGI50 (converted),3.63 µM
same,CC50,[11]; [26],> 100 µM
same,TGI,[11]; read-out: pTGI (converted),14.5 µM
same,GI50,[12]; read-out: GI50,4.54 µM
same,CC50,[12]; [25],> 100 µM
same,TGI,[12]; read-out: TGI,> 100 µM
same,GI50,[12]; read-out: pGI50 (converted),3.63 µM
same,CC50,[12]; [26],> 100 µM
same,TGI,[12]; read-out: pTGI (converted),> 100 µM
same,Activity,[13],41.12%
same,GI50,[14]; read-out: GI50,3.2 µM
same,CC50,[14]; [25],> 100 µM
same,TGI,[14]; read-out: TGI,7.2 µM
same,GI50,[14]; read-out: pGI50 (converted),3.16 µM
same,CC50,[14]; [26],> 100 µM
same,TGI,[14]; read-out: pTGI (converted),7.24 µM
same,Activity,[15],18%
same,Activity,[16],-1.42%
same,Activity,[17],55.06%
same,GI50,[18]; read-out: GI50,3.65 µM
same,CC50,[18]; [25],> 100 µM
same,TGI,[18]; read-out: TGI,> 100 µM
same,GI50,[18]; read-out: pGI50 (converted),3.16 µM
same,CC50,[18]; [26],> 100 µM
same,TGI,[18]; read-out: pTGI,> 100 µM
same,Activity,[19],13.6%
same,GI50,[20]; read-out: GI50,6.92 µM
same,CC50,[20]; [25],> 100 µM
same,TGI,[20]; read-out: TGI,52.1 µM
same,GI50,[20]; read-out: pGI50 (converted),6.92 µM
same,CC50,[20]; [26],> 100 µM
same,TGI,[20]; read-out: pTGI (converted),52.5 µM
same,Activity,[21],-6.76%
same,GI50,[22],2070 nM
same,LC50 (concentration killing 50% of cells present at time zero),[22],> 100 µM
same,TGI,[22],5.59 µM
same,Activity,[23],38.17%
same,Activity,[24],29%
